Among the data in ChEMBL document CHEMBL5705897, “Characterization of WZ4003 and HTH-01-015 as selective inhibitors of the LKB1-tumour-suppressor-activated NUAK kinases” (Biochem J, 2014) are inhibition and Activity values, retold here.

Molecules are shown by their SMILES. Calls of active or inactive are those of the source. The rule behind the calls is not given here.

One assay relates to U2OS. In words: Inhibition of cell invasion in human U2OS cells at 10 uM incubated for 16 hrs by matrigel based transwell assay. The assay is classed as functional. The method, boiled down: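 Growth-factor-reduced Matrigel Transwell invasion: U2OS cells serum-deprived 2 h, detached, 2.5×10^5 cells in DMEM/1% BSA added to upper chambers in triplicate, DMEM/10% FBS as chemoattractant below; 16 h at 37 °C, 5% CO2 with or without 10 μM inhibitor in both compartments; cells on lower filter face fixed, stained, imaged ×10 and counted; mean ± S.D.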

The target in assay [1] is Dual specificity tyrosine-phosphorylation-regulated kinase 3 (Homo sapiens) (UniProt O43781). Nature of the assay: Inhibition of recombinant human N-terminal GST-tagged DYRK3 (1 to 588 residues) expressed in Escherichia coli assessed as remaining activity at 1 uM using KKISGRLSPIMTEQ as substrate incubated for 30 mins in presence of [gamma-33P]ATP by filter binding method relative to control. Summed up: (§1)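 Screened at the International Centre for Protein Kinase Profiling against a 140-kinase panel, with inhibitor at 0.1 or 1 μM; activity expressed as percentage of DMSO control reactions, mean of triplicate reactions.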

The target in assay [2] is Serine/threonine-protein kinase TBK1 (Homo sapiens) (UniProt Q9UHD2). Nature of the assay: Inhibition of recombinant human N-terminal GST-tagged TBK1 (1 to 729 residues) expressed in baculovirus infected Sf21 cells assessed as remaining activity at 1 uM using KKKKERLLDDRHDSGLDSMKDEE as substrate incubated for 30 mins in presence of [gamma-33P]ATP by filter binding method relative to control. The method, boiled down: as §1

In assay [3] the target is T1, NUAK family SNF1-like kinase 1 (Homo sapiens) (UniProt O60285).
T1 sequence (whole entry): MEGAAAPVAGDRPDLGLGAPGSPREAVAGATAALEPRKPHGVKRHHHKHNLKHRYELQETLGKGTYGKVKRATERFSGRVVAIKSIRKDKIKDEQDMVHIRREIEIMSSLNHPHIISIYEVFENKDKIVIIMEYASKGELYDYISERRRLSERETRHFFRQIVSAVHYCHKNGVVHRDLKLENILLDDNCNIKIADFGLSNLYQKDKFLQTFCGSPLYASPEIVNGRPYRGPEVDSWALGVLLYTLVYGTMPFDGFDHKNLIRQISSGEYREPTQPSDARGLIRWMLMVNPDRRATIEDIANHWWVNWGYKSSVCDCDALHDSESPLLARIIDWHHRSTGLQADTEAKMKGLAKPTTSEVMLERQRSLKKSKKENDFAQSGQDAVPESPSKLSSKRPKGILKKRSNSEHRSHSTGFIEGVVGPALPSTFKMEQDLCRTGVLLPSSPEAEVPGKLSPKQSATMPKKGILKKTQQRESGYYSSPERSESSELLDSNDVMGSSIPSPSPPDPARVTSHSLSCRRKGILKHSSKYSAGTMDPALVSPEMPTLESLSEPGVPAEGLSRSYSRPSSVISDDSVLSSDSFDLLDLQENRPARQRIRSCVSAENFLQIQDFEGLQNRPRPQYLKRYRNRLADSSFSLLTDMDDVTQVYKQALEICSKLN
In words: Inhibition of NUAK1 in human U2OS cells assessed as reduction in MYPT1 phosphorylation at Ser445 residues at 10 uM after 16 hrs by immunoblot analysis. The assay is classed as cell-based. The method, boiled down: (§2)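 U2OS cells or NUAK1+/+ MEFs treated with or without 10 μM inhibitor for 16 h, then 20 min in EDTA-PBS dissociation buffer with 10 μM inhibitor or DMSO; detached by tapping and 70 g 3 min spin, lysed immediately and immunoblotted for MYPT1 p-Ser445; three separate experiments.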

The target of assay [4] is Protein kinase C alpha type (Homo sapiens) (UniProt P17252). In words: Inhibition of recombinant human N-terminal His6-tagged PKCalpha (1 to 672 residues) expressed in baculovirus infected Sf21 cells assessed as remaining activity at 1 uM using Histone H1 as substrate incubated for 30 mins in presence of [gamma-33P]ATP by filter binding method relative to control. The method, boiled down: as §1

In assay [5] the target is T1, NUAK family SNF1-like kinase 1 (Homo sapiens). In words: Inhibition of NUAK1 in HEK293 cells assessed as reduction in MYPT1 phosphorylation at Ser445 residue incubated for 16 hrs by immunoblot analysis. The assay is classed as cell-based. The following applies: dose 3-10 µM. The method, boiled down: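 HEK-293 cells exposed to inhibitor or DMSO for 16 h; medium replaced by EDTA-PBS dissociation buffer with the same inhibitor concentration to induce detachment (gentle tapping, 70 g, 3 min); cells lysed at once; MYPT1 immunoprecipitated from 0.5 mg lysate, blotted for p-Ser445 and total MYPT1; repeated three times.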

Assay [6] addresses Serine/threonine-protein kinase PLK1 (Homo sapiens) (UniProt P53350). Nature of the assay: Inhibition of recombinant human N-terminal His6-tagged PLK1 (1 to 603 residues) expressed in baculovirus infected Sf21 cells assessed as remaining activity at 1 uM using ISDELMDATFADQEAKKK as substrate incubated for 30 mins in presence of [gamma-33P]ATP by filter binding method relative to control. Summed up:
as §1

Assay [7] has as its target Mitogen-activated protein kinase 13 (Homo sapiens) (UniProt O15264). In words: Inhibition of recombinant human GST-tagged P38delta (1 to 365 residues) expressed in Escherichia coli assessed as remaining activity at 1 uM using MBP as substrate incubated for 30 mins in presence of [gamma-33P]ATP by filter binding method relative to control. Summed up: as §1
In assay [8] the target is T1, NUAK family SNF1-like kinase 1 (Homo sapiens). In words: Inhibition of NUAK1 (unknown origin) expressed in HEK293 cells assessed as reduction in MYPT1 phosphorylation at Ser445 residue at 30 uM incubated for 16 hrs by immunoblot analysis. The assay is classed as cell-based. The method, boiled down: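 HEK-293 Flp/In T-Rex cells stably expressing HA–NUAK1 or HA–NUAK1[A195T] (doxycycline 0.1 μg/ml, 16–24 h to induce) treated with inhibitor 16 h, then detached in EDTA-PBS dissociation buffer containing the same inhibitor concentration, tapped and spun 70 g 3 min; lysed, endogenous MYPT1 immunoprecipitated from 0.5 mg lysate and immunoblotted for p-Ser445 and total MYPT1; three separate experiments.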
In general terms: Immunoblotting shows a protein as a band on a membrane.

Assay [9] addresses Ribosomal protein S6 kinase alpha-1 (Homo sapiens) (UniProt Q15418). Nature of the assay: Inhibition of recombinant human N-terminal His6-tagged RSK1 (1 to 735 residues) expressed in baculovirus infected Sf21 cells assessed as remaining activity at 1 uM using KKLNRTLSVA as substrate incubated for 30 mins in presence of [gamma-33P]ATP by filter binding method relative to control. The method, boiled down: as §1

Assay [10] addresses Ephrin type-B receptor 4 (Homo sapiens) (UniProt P54760). Nature of the assay: Inhibition of recombinant human N-terminal His6-tagged EPHB4 (561 to 987 residues) expressed in baculovirus infected Sf21 cells assessed as remaining activity at 1 uM using Poly (Glu,Tyr) as substrate incubated for 30 mins in presence of [gamma-33P]ATP by filter binding method relative to control. The method, boiled down:
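Run within a 140-kinase specificity panel at the International Centre for Protein Kinase Profiling. Compounds were dissolved in DMSO and tested in vitro at 0.1 or 1 μM. Activity is expressed as percentage of kinase activity in DMSO control reactions, as the mean ± S.D. of triplicate reactions.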

The next assay deals with MEF. In words: Inhibition of NUAK1 in NUAK1+/+ MEF cells assessed as reduction in MYPT1 phosphorylation at Ser445 residues at 10 uM after 16 hrs by immunoblot analysis. The note with it: Mus musculus. The assay is classed as cell-based. Summed up:
as §2

Ribosomal protein S6 kinase alpha-1 (Homo sapiens), sequence (Q15418 whole entry, the tested form may be a part): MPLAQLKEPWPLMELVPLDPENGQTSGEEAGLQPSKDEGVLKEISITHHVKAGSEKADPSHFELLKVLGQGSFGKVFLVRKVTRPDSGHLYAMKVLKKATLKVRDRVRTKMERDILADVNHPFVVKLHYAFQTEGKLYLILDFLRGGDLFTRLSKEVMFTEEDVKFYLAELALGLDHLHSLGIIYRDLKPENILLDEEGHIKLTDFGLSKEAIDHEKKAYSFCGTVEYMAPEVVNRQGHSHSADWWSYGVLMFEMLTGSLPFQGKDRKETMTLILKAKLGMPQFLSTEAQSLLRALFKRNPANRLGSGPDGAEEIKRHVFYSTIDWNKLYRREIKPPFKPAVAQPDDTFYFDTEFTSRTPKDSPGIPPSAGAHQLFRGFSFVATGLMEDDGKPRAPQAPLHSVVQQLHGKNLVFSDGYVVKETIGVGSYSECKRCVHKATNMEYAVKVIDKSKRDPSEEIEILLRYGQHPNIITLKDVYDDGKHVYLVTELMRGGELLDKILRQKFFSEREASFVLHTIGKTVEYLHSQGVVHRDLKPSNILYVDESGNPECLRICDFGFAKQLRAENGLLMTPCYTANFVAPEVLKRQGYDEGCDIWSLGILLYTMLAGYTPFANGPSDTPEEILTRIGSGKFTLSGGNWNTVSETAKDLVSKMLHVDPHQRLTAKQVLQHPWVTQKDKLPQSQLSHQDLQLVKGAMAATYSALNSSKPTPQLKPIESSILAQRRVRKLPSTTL
Serine/threonine-protein kinase TBK1 (Homo sapiens), sequence (Q9UHD2 whole entry, the tested form may be a part): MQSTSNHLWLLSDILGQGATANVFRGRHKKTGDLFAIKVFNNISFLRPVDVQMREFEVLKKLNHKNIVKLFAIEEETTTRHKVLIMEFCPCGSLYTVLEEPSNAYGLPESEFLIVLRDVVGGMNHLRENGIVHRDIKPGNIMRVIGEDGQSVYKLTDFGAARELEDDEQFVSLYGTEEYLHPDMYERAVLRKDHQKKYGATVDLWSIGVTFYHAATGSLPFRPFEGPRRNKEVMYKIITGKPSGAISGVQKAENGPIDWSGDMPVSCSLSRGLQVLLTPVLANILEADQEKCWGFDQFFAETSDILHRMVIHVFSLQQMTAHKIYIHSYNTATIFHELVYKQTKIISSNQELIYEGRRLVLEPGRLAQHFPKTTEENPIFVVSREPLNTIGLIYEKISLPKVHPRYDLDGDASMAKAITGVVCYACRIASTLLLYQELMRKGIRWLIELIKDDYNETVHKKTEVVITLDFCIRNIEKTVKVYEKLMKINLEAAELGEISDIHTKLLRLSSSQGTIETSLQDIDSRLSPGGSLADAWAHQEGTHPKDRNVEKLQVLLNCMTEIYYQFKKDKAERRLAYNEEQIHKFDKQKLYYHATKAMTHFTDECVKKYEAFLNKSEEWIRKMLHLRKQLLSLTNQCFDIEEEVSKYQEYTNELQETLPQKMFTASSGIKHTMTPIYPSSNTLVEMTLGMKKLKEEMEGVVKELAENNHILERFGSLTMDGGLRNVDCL
Dual specificity tyrosine-phosphorylation-regulated kinase 3 (Homo sapiens), sequence (O43781 whole entry, the tested form may be a part): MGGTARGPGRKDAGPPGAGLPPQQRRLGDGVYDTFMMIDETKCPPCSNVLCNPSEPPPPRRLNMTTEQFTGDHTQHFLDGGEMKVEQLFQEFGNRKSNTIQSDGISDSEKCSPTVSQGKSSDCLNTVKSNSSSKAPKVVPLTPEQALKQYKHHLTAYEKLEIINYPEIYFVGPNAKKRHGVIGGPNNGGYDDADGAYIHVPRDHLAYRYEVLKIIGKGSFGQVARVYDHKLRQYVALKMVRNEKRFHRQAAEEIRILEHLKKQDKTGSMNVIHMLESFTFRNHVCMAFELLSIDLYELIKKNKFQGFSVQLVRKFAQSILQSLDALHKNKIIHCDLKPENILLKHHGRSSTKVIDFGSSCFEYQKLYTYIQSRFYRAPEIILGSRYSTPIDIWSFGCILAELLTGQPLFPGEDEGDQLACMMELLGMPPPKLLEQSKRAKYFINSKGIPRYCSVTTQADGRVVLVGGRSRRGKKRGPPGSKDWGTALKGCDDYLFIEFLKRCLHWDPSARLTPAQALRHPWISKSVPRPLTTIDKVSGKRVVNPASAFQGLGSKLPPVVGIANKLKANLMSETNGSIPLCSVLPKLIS
Ephrin type-B receptor 4 (Homo sapiens), sequence (P54760 whole entry, the tested form may be a part): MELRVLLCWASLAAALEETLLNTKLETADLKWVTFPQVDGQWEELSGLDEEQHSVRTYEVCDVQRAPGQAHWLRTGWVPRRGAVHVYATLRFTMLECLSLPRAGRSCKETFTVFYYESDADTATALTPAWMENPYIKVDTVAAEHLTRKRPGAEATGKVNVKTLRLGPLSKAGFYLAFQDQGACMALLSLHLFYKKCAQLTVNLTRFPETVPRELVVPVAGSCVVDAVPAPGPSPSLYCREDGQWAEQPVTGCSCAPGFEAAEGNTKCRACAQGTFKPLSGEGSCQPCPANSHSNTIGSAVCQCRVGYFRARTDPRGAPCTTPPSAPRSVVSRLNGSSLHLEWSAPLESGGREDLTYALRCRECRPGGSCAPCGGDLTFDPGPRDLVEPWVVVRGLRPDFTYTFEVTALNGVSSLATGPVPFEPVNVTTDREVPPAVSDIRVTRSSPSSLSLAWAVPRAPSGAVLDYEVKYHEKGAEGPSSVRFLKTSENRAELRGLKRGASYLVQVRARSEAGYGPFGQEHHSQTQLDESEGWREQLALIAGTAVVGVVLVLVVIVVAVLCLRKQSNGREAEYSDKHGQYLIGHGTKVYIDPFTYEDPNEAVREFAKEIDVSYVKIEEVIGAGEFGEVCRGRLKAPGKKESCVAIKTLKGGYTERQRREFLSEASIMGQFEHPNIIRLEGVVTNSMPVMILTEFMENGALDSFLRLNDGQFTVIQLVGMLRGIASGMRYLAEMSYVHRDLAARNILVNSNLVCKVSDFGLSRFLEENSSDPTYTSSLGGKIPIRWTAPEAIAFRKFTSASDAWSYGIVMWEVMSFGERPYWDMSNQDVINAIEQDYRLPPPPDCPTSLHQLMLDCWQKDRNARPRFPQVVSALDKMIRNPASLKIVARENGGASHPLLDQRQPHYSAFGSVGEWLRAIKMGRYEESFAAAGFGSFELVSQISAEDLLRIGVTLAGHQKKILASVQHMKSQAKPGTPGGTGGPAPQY
Serine/threonine-protein kinase PLK1 (Homo sapiens), sequence (P53350 whole entry, the tested form may be a part): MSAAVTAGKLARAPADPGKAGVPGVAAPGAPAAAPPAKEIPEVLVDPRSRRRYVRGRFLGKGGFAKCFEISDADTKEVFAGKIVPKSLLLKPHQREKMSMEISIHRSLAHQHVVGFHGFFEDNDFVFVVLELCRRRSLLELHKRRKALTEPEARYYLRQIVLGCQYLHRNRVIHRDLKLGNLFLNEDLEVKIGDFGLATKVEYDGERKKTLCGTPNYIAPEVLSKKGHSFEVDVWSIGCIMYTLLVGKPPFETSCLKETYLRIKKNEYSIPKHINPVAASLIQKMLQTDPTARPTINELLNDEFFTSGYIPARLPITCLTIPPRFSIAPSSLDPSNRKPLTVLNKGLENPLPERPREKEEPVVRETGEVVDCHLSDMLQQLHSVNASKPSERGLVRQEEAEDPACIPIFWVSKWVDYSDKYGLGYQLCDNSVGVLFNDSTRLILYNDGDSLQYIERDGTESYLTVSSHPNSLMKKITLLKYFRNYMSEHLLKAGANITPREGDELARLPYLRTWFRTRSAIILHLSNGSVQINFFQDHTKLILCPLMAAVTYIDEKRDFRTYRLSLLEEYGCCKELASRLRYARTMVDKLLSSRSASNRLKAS
Mitogen-activated protein kinase 13 (Homo sapiens), sequence (O15264 whole entry, the tested form may be a part): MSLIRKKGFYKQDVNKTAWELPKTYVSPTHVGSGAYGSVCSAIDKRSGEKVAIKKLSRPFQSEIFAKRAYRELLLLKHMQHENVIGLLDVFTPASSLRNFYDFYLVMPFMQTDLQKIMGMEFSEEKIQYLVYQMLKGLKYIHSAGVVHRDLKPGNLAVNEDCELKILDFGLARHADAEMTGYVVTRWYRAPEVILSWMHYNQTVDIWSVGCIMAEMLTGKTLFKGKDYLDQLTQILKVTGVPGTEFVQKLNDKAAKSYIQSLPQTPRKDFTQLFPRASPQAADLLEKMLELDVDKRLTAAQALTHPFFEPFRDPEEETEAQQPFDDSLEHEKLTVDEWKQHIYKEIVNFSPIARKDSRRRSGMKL

In the case of `CCC(=O)Nc1cccc(Oc2nc(Nc3ccc(N4CCN(C)CC4)cc3OC)ncc2Cl)c1`, the inhibition result (in the assay with U2OS; in [3]; in assay [8]; in the assay with MEF) was “Active” each time. The Activity in [1] is 71%; in assay [2], 84%; in [4], 77%; in assay [6], 84%; in assay [7], 63%; in assay [9] it was 67%. For the same molecule, in [10], the Activity came to 83%. For the same molecule, in assay [5], the inhibition result was “Dose-Dependent Effect”.
